Measured values published in ChEMBL document CHEMBL1157365, “Efficacy of telavancin in the treatment of experimental endocarditis due to glycopeptide-intermediate Staphylococcus aureus” (Antimicrob Agents Chemother, 2007).
≈ marks a conversion by molar mass, not a printed value. Calls of active or inactive are those of the source.

Legend:
[1] = tested on: Staphylococcus aureus; assay: Antibacterial activity against glycopeptide-intermediate resistant Staphylococcus aureus HIP 5836 isolate infected New Zealand white rabbit endocarditis model assessed as bacterial count per gram of microbial vegetation at 10 mg/kg, iv administered every 24 hrs for 2 days; assay type: functional
Summary of the method: (§1)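 After 24 h they were inoculated i.v. through the ear vein with 1 ml of 7 × 10⁵ CFU/ml. Bacteremia was confirmed at 18 h, after which animals were randomized. Human-like kinetics were delivered by computer-controlled pump through a cava catheter for 48 h. Animals were killed 6 drug half-lives later. Aortic vegetations were weighed, homogenized and cultured quantitatively on plates, with broth culture for 1 week. Results are median log₁₀ CFU/g: 2 for broth-only growth, 0 for sterile. Sterility rates were compared by Fisher's exact test.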

[2] = tested on: Staphylococcus aureus; assay: Antibacterial activity against glycopeptide-intermediate resistant Staphylococcus aureus ATCC 700788 infected New Zealand white rabbit endocarditis model assessed as survival at 10 mg/kg, iv administered every 24 hrs for 2 days; assay type: functional; summary of the method: as §1
[3] = Terminal half life in human at 10 mg/kg, iv administered every 24 hrs; assay type: ADME, organism-based; parameters: dose 10 mg/kg, route intravenous; details: in vivo
[4] = Terminal half life in rabbit at 15 mg/kg, iv; assay type: ADME, organism-based, Oryctolagus cuniculus; parameters: dose 15 mg/kg, route intravenous; details: in vivo
Summary of the method: (§2)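 Healthy rabbits (n = 5) received telavancin at 15 mg/kg i.v. Blood was drawn through a carotid artery catheter. Plasma telavancin was measured by a validated LC-MS/MS method with a lower limit of quantitation of 0.25 μg/ml. The first-order elimination constant, β-phase half-life and AUC were derived from the concentration-time data.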

[5] = tested on: Oryctolagus cuniculus; assay: Protein binding in rabbit at 10 mg/kg, iv; assay type: ADME, organism-based; parameters: dose 10 mg/kg, route intravenous; details: in vivo
[6] = tested on: Staphylococcus aureus; assay: Antibacterial activity against glycopeptide-intermediate resistant Staphylococcus aureus HIP 5836 isolate by microbroth dilution method; assay type: functional
Summary of the method: (§3)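 MIC and MBC were determined by broth microdilution in cation-adjusted Mueller-Hinton broth per CLSI guidelines. S. aureus ATCC 29213 served as the control strain. Strains were stored frozen in skim milk at −80°C and subcultured on 5% sheep blood Columbia agar before each run.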

[7] = tested on: Homo sapiens; assay: Protein binding in human at 7.5 mg/kg, iv administered every 24 hrs; assay type: ADME, organism-based; parameters: dose 7.5 mg/kg, route intravenous; details: in vivo
[8] = Ratio of AUC in rabbit at 7.5 mg/kg, iv qd to MIC for Staphylococcus aureus HIP 5836 isolate; assay type: functional
Summary of the method: (§4)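 The AUC came from the rabbit infusion simulating human 7.5 mg/kg i.v. once daily. It was divided by each strain's MIC. MICs were determined by CLSI broth microdilution in cation-adjusted Mueller Hinton broth, with S. aureus ATCC 29213 as the control strain.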

[9] = AUC in rabbit at 7.5 mg/kg, iv administered once daily; assay type: ADME, organism-based, Oryctolagus cuniculus; parameters: dose 7.5 mg/kg, route intravenous; details: plasma
Summary of the method: (§5)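 A computer-controlled pump infused telavancin at precalculated flow rates to reproduce the human 7.5 mg/kg i.v. once-daily serum profile. Plasma levels were measured by validated LC-MS/MS (n = 3 or 5).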

[10] = AUC in human at 10 mg/kg, iv administered every 24 hrs; assay type: ADME, organism-based; parameters: dose 10 mg/kg, route intravenous; details: plasma
[11] = Cmax in human at 7.5 mg/kg, iv administered every 24 hrs; assay type: ADME, organism-based; parameters: dose 7.5 mg/kg, route intravenous; details: in vivo
[12] = Terminal half life in human at 7.5 mg/kg, iv administered every 24 hrs; assay type: ADME, organism-based; parameters: dose 7.5 mg/kg, route intravenous; details: in vivo
[13] = tested on: Staphylococcus aureus; assay: Antibacterial activity against glycopeptide-intermediate resistant Staphylococcus aureus ATCC 700788 assessed as reduction of bacterial count after 24 hrs by time kill curve study; assay type: functional
Summary of the method: (§6)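 Duplicate time-kill curves followed CLSI criteria with an inoculum of 10⁵ CFU/ml. Viable counts were taken at 0, 4 and 24 h. Bactericidal activity was defined as a ≥3 log₁₀ CFU/ml drop at 24 h versus the starting inoculum.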

[14] = Ratio of AUC in rabbit at 7.5 mg/kg, iv qd to MIC for Staphylococcus aureus ATCC 700788; assay type: functional; summary of the method: as §4
[15] = Cmax in rabbit at 7.5 mg/kg, iv administered once daily; assay type: ADME, organism-based, Oryctolagus cuniculus; parameters: dose 7.5 mg/kg, route intravenous; details: in vivo; summary of the method: as §5
[16] = tested on: Staphylococcus aureus; assay: Antibacterial activity against glycopeptide-intermediate resistant Staphylococcus aureus ATCC 700788 by microbroth dilution method; assay type: functional; summary of the method: as §3
[17] = Cmax in rabbit at 10 mg/kg, iv administered once daily; assay type: ADME, organism-based, Oryctolagus cuniculus; parameters: dose 10 mg/kg, route intravenous; details: in vivo
[18] = tested on: Oryctolagus cuniculus; assay: Protein binding in rabbit at 15 mg/kg, iv; assay type: ADME, organism-based; parameters: dose 15 mg/kg, route intravenous; details: in vivo
[19] = AUC in rabbit at 15 mg/kg, iv; assay type: ADME, organism-based, Oryctolagus cuniculus; parameters: dose 15 mg/kg, route intravenous; details: plasma; summary of the method: as §2
[20] = Terminal half life in rabbit at 7.5 mg/kg, iv administered once daily; assay type: ADME, organism-based, Oryctolagus cuniculus; parameters: dose 7.5 mg/kg, route intravenous; details: in vivo; summary of the method: as §5
[21] = tested on: Homo sapiens; assay: Protein binding in human at 10 mg/kg, iv administered every 24 hrs; assay type: ADME, organism-based; parameters: dose 10 mg/kg, route intravenous; details: in vivo
[22] = tested on: Staphylococcus aureus; assay: Antibacterial activity against glycopeptide-intermediate resistant Staphylococcus aureus HIP 5836 isolate infected New Zealand white rabbit endocarditis model assessed as survival at 10 mg/kg, iv administered every 24 hrs for 2 days; assay type: functional; summary of the method: as §1
[23] = tested on: Staphylococcus aureus; assay: Antibacterial activity against glycopeptide-intermediate resistant Staphylococcus aureus ATCC 700788 infected New Zealand white rabbit endocarditis model assessed as sterile bacterial vegetation at 10 mg/kg, iv administered every 24 hrs for 2 days; assay type: functional; summary of the method: as §1
[24] = tested on: Staphylococcus aureus; assay: Antibacterial activity against glycopeptide-intermediate resistant Staphylococcus aureus HIP 5836 isolate assessed as reduction of bacterial count after 24 hrs by time kill curve study; assay type: functional; summary of the method: as §6
[25] = tested on: Staphylococcus aureus; assay: Antibacterial activity against glycopeptide-intermediate resistant Staphylococcus aureus ATCC 700788 infected New Zealand white rabbit endocarditis model assessed as bacterial count per gram of microbial vegetation at 10 mg/kg, iv administered every 24 hrs for 2 days; assay type: functional; summary of the method: as §1
[26] = AUC in human at 7.5 mg/kg, iv administered every 24 hrs; assay type: ADME, organism-based; parameters: dose 7.5 mg/kg, route intravenous; details: plasma
[27] = tested on: Staphylococcus aureus; assay: Antibacterial activity against glycopeptide-intermediate resistant Staphylococcus aureus HIP 5836 isolate infected New Zealand white rabbit endocarditis model assessed as sterile bacterial vegetation at 10 mg/kg, iv administered every 24 hrs for 2 days; assay type: functional; summary of the method: as §1
[28] = Protein binding in human at 1 g, iv administered every 12 hrs; assay type: ADME, organism-based; details: in vivo, read-out: PB
[29] = Cmax in human at 1 g, iv administered every 12 hrs; assay type: ADME, organism-based; parameters: dose 1 g, route intravenous; details: in vivo
[30] = AUC in human at 1 g, iv administered every 12 hrs; assay type: ADME, organism-based; details: plasma
[31] = tested on: Staphylococcus aureus; assay: Antibacterial activity against glycopeptide-intermediate resistant Staphylococcus aureus HIP 5836 isolate infected New Zealand white rabbit endocarditis model assessed as bacterial count per gram of microbial vegetation at 1 g, iv administered every 12 hrs for 2 days
[32] = Ratio of AUC in rabbit at 1 g, iv bid to MIC for Staphylococcus aureus HIP 5836 isolate; assay type: functional
Summary of the method: (§7)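 A computer-controlled pump infused vancomycin to mimic the human 1 g i.v. every-12-h profile. Blood was drawn at 0–6 h after infusion start. Vancomycin was measured by latex-boosted immunoturbidimetry (detection limit 0.8 μg/ml). AUC was divided by the MIC, determined by CLSI broth microdilution in cation-adjusted Mueller-Hinton broth.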

[33] = AUC in rabbit at 25 mg/kg, iv; assay type: ADME, organism-based, Oryctolagus cuniculus; parameters: dose 25 mg/kg, route intravenous; details: plasma
Summary of the method: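 Five healthy rabbits received a 25 mg/kg i.v. dose through a jugular-to-cava catheter. Blood was drawn through a carotid catheter at 0, 0.25, 0.5, 1, 2, 3, 4, 5 and 6 h. Plasma vancomycin was measured by latex-boosted immunoturbidimetry, detection limit 0.8 μg/ml. Elimination rate, half-life and AUC were reported as mean ± variation.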

[34] = Cmax in rabbit at 1 g, iv administered twice daily; assay type: ADME, organism-based, Oryctolagus cuniculus; parameters: dose 1 g, route intravenous; details: in vivo
Summary of the method: (§8)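 Rabbits carried a carotid artery catheter for blood sampling and a jugular-to-cava catheter for infusion. A computer-controlled pump delivered the drug to simulate the human profile of 1 g i.v. twice daily. Vancomycin was measured by latex-boosted immunoturbidimetry, detection limit 0.8 μg/ml. Rabbits per group: n = 3 or 5.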

[35] = AUC in rabbit at 1 g, iv administered twice daily; assay type: ADME, organism-based, Oryctolagus cuniculus; details: plasma; summary of the method: as §8
[36] = tested on: Staphylococcus aureus; assay: Antibacterial activity against glycopeptide-intermediate resistant Staphylococcus aureus ATCC 700788 infected New Zealand white rabbit endocarditis model assessed as bacterial count per gram of microbial vegetation at 1 g, iv administered every 12 hrs for 2 days
[37] = Ratio of AUC in rabbit at 1 g, iv bid to MIC for Staphylococcus aureus ATCC 700788; assay type: functional; summary of the method: as §7
[38] = Terminal half life in human at 1 g, iv administered every 12 hrs; assay type: ADME, organism-based; details: in vivo
[39] = Terminal half life in rabbit at 1 g, iv administered twice daily; assay type: ADME, organism-based, Oryctolagus cuniculus; details: in vivo; summary of the method: as §8

CCCCCCCCCCNCCN[C@@]1(C)C[C@H](O[C@H]2[C@H](Oc3c4cc5cc3Oc3ccc(cc3Cl)[C@@H](O)[C@@H](NC(=O)[C@@H](CC(C)C)NC)C(=O)N[C@@H](CC(N)=O)C(=O)N[C@H]5C(=O)N[C@H]3C(=O)N[C@H](C(=O)N[C@H](C(=O)O)c5cc(O)c(CNCP(=O)(O)O)c(O)c5-c5cc3ccc5O)[C@H](O)c3ccc(c(Cl)c3)O4)O[C@H](CO)[C@@H](O)[C@@H]2O)O[C@@H](C)[C@H]1O [TELAVANCIN]
log10cfu [1]: 4.4
Activity [2]: 94%
half-life [3]: 7.41 h
half-life [4]: 1.2 h
Activity [5]: 90%
MBC [6]: 8 µg/mL (≈ 4.56 µM)
MIC [6]: 4 µg/mL (≈ 2.28 µM)
Activity [7]: 90%
RatioAUC/MIC [8]: 159.5
AUC [9]: 638 µg·h/mL
AUC at 24 h [10]: 785 µg·h/mL
Cmax [11]: 89 µg/mL
half-life [12]: 6.18 h
log10CFU/ml [13]: 2
RatioAUC/MIC [14]: 638
Cmax [15]: 90 µg/mL
MBC [16]: 4 µg/mL (≈ 2.28 µM)
MIC [16]: 1 µg/mL (≈ 0.57 µM)
Cmax [17]: 114 µg/mL
Activity [18]: 90%
AUC [19]: 270 µg·h/mL
half-life [20]: 4.6 h
Activity [21]: 90%
Activity [22]: 94%
Activity [23]: 37%
log10CFU/ml [24]: 2
log10cfu [25]: 4.6
AUC at 24 h [26]: 604 µg·h/mL
Activity [27]: 31%

CN[C@H](CC(C)C)C(=O)N[C@H]1C(=O)N[C@@H](CC(N)=O)C(=O)N[C@H]2C(=O)N[C@H]3C(=O)N[C@H](C(=O)N[C@H](C(=O)O)c4cc(O)cc(O)c4-c4cc3ccc4O)[C@H](O)c3ccc(c(Cl)c3)Oc3cc2cc(c3O[C@@H]2O[C@H](CO)[C@@H](O)[C@H](O)[C@H]2O[C@H]2C[C@](C)(N)[C@H](O)[C@H](C)O2)Oc2ccc(cc2Cl)[C@H]1O [VANCOMYCIN]
fraction unbound at 12 h [28]: 0.5
Cmax [29]: 52 µg/mL
AUC at 12 h [30]: 359 µg·h/mL
log10cfu [31]: 6.7
MBC [6]: 128 µg/mL (≈ 88.3 µM)
MIC [6]: 8 µg/mL (≈ 5.52 µM)
RatioAUC/MIC [32]: 37.3
AUC [33]: 101 µg·h/mL
Activity [13]: Active
Cmax [34]: 46 µg/mL
AUC [35]: 299 µg·h/mL
log10cfu [36]: 6.6
MBC [16]: 128 µg/mL (≈ 88.3 µM)
MIC [16]: 8 µg/mL (≈ 5.52 µM)
RatioAUC/MIC [37]: 37.3
half-life [38]: 4.6 h
half-life [39]: 3.8 h
Activity [24]: Active
